Experimental data pooled from the literature.
Each line is one published result; the experiments were not run side by side.
Target: Protein-tyrosine kinase 6 (PTK6, Homo sapiens, UniProt Q13882)

`CC(C)(C)c1nc2c(s1)c1nc(N)ncc1c1ccc(NS(=O)(=O)c3c(F)cccc3F)c(F)c12` gave a remaining activity of 104% (enzyme activity; inhibitor; radiometric; 1 µM).
`Nc1nc(Nc2ccc(S(N)(=O)=O)cc2)nn1C(=O)c1c(F)cccc1F` gave a remaining signal of 83.9% (cell-free assay; 0.5 µM).
`CCN(CC)CCNC(=O)c1c(C)[nH]c(/C=C2\C(=O)Nc3ccc(F)cc32)c1C` has an inhibition of 74% (enzyme activity; inhibitor; 10 µM).
For `O=C1NC(=O)c2cc(Nc3ccc(F)cc3)c(Nc3ccc(F)cc3)cc21`, the remaining signal was 95.1% (cell-free assay; 0.5 µM).
For `Cc1ccc(C(=O)NCc2ccsc2)cc1C#Cc1cn(C(C)C)c2ncnc(N)c12`, the activity vs control was 7% (enzyme activity; inhibitor; 1 µM).
`CN(C)C1CCN(CC#Cc2nn(C3CCCC3)c3nc(NCc4ccccc4)ncc23)C1` (stereo not shown) has an inhibition of -2% (enzyme activity; inhibitor; FRET; 0.1 µM).
With `COc1ccc2c(O[C@@H]3C[C@H]4C(=O)N[C@]5(C(=O)O)CC5/C=C\CCCCC[C@H](NC(=O)OC5CCCC5)C(=O)N4C3)cc(-c3csc(NC(=O)C(C)C)n3)nc2c1C` (stereo partly shown) the remaining binding was 97% (cell-free assay; competition with immobilised ligand; 1 µM).
For `Cc1ccc(Nc2nccc(N(C)c3ccc4c(C)n(C)nc4c3)n2)cc1S(N)(=O)=O`, the inhibition was 88% (enzyme activity; inhibitor; 10 µM).
With `CC(=O)N1CCC(c2ccc(C(=O)NC3=NCCN3)cc2C(F)(F)F)CC1` the remaining binding was 88% (cell-free assay; competition with immobilised ligand; 1 µM).
The remaining activity of `Cc1sc(C(=O)NC2COC2)cc1-n1cc(NC(=O)Nc2c(F)cccc2Cl)cn1` is reported as 78.9% (enzyme activity; inhibitor; 10 µM).
For `CCCOc1ccc([C@@H]2[C@@H](C(=O)O)[C@H](c3ccc4c(c3)OCO4)CN2CC(=O)Nc2c(CC)cccc2CC)cc1`, the remaining binding was 83% (cell-free assay; competition with immobilised ligand; 1 µM).
The remaining activity of `O=C(Nc1cnn(-c2csc(C(=O)NC3COC3)c2)c1)Nc1ccccc1Cl` is reported as 118% (enzyme activity; inhibitor; 5 µM).
With `FC(F)(F)Oc1cccc(-c2cnc3ccc(-c4ccncc4)nn23)c1` the activity vs control was 72% (enzyme activity; inhibitor; radiometric; 1 µM).
`Cc1nc(Cc2cccc(C(F)(F)F)c2)sc1-c1ccc(C(N)=O)nc1` has a remaining binding of 100% (cell-free assay; competition with immobilised ligand; 1 µM).
`CNC(=O)c1cc2c(Oc3ccc(NC(=O)C4(C(=O)Nc5ccc(F)cc5)CC4)cc3)ccnc2cc1OC` gave an inhibition of 98% (enzyme activity; inhibitor; radiometric; 1 µM).
With `C=CC(=O)Nc1cc(Nc2nccc(Nc3cc(Cl)c(F)cc3C(C)(C)O)n2)c(OC)cc1N1CC[C@@H](N(C)C)C1` the inhibition was 63% (enzyme activity; inhibitor; 1 µM).
`Nc1ncnc2occ(-c3ccc(NC(=O)Nc4cc(C(F)(F)F)ccc4F)cc3)c12` has a remaining signal of 20% (cell-free assay; inhibitor; 20 µM).
With `Cc1cc(NC(=O)c2cccc3cc(-c4cccc5[nH]nc(N)c45)ccc23)ccc1F` the activity vs control was 97% (enzyme activity; inhibitor; 0.1 µM).
With `O=C1CCc2cc(Nc3cc(OC4CCOCC4)c([N+](=O)[O-])cc3Cl)ccc2N1` the remaining binding was 100% (cell-free assay; competition with immobilised ligand; 1 µM).
`CC/C(=N\NC(=O)NCc1cccc(O)c1)c1ccc(O)c(C)c1O` gave an inhibition of -3% (enzyme activity; inhibitor; 0.1 µM).
`COc1cc2ncnc(Nc3ccc(Oc4ccccc4)c(C)c3C)c2cc1OC` gave an inhibition of 93% (enzyme activity; inhibitor; 1 µM).
`O=C(NS(=O)(=O)c1ccc(NCC2CCOCC2)c([N+](=O)[O-])c1)c1ccc(N2CCN(Cc3ccc(C(F)(F)F)cc3-c3ccc(Cl)cc3)CC2)cc1Oc1cnc2[nH]ccc2c1` has a remaining binding of 100% (cell-free assay; competition with immobilised ligand; 1 µM).
The remaining activity of `CCCOc1ccc(OC)c(F)c1C(=O)c1ccc(C(=O)N[C@@H]2CNC[C@H]2NC(=O)c2ccc3[nH]ncc3c2)cc1` is reported as 97% (enzyme activity; inhibitor; 10 µM).
`COc1cc(Nc2cnc(C#N)c(O[C@H](C)CN(C)C)n2)ncc1-c1cnn(C)c1` has a remaining activity of 98% (enzyme activity; inhibitor; radiometric; 1 µM).
For `Cc1cc(C)c(-n2ccn3nc(-c4cccnc4)cc23)cc1NC(=O)c1cc(C#N)cc(S(F)(F)(F)(F)F)c1`, the remaining binding was 99.5% (cell-free assay; competition with immobilised ligand; 0.1 µM).
The inhibition of `CNC(=O)c1cc(Oc2ccc(NC(=O)Nc3ccc(Cl)c(C(F)(F)F)c3)cc2)ccn1` is reported as -3% (enzyme activity; inhibitor; 0.3 µM).
For `CC(=O)C1=C(C)N(c2cccc(C(F)(F)F)c2)C(=O)N[C@@H]1c1ccc(C#N)nc1`, the remaining binding was 100% (cell-free assay; competition with immobilised ligand; 1 µM).
With `N#CCCc1ccc2c(c1)-c1[nH]c3ccc([N+](=O)[O-])cc3c1CC(=O)N2` the remaining signal was 94.6% (cell-free assay; 0.5 µM).
